ChEMBL document CHEMBL5136964, “Truncated S-MGBs: towards a parasite-specific and low aggregation chemotype” (RSC Med Chem, 2021)
≈ marks a conversion by molar mass, not a printed value.

Columns and labels:
[1] = test system: Staphylococcus aureus; assay: Antibacterial activity against Staphylococcus aureus ATCC 43300 measured after 18 hrs by two-fold serial dilution method; assay type: functional
[2] = test system: Enterococcus faecalis; assay: Antibacterial activity against Enterococcus faecalis ATCC 51299 measured after 18 hrs by two-fold serial dilution method; assay type: functional
[3] = test system: Trypanosoma brucei brucei; assay: Antiparasitic activity against bloodstream form of Trypanosoma brucei brucei Lister 427 measured after 48 hrs by alamar blue assay; assay type: functional
[4] = test system: DNA; assay: Binding affinity to DNA (unknown origin) assessed as change in melting temperature at 2:1 compound to DNA ratio by UV-visible spectrophotometry; assay type: nucleic-acid assay
How it was run: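 Duplex oligomer at 6 × 10⁻⁶ M in 10 mM PBS (pH 7.4) with 50 mM NaCl was annealed (90 °C, then unaided cooling) and mixed at 2 S-MGB:1 helix; the reference had no ligand. Samples were heated 10–90 °C and cooled 80–10 °C at 0.5 °C min⁻¹, with A260 recorded. Tm came from a Boltzmann sigmoid fit; three repeats.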

[5] = Aggregation property of compound in 0.1 M pH 5 sodium acetate buffer at 1.5 mM by 1H-NMR spectra analysis; assay type: physicochemical; settings: pH 5, 1500 µM
[6] = Aggregation property of compound in 45% DMSO-d6:55% 0.1 M pH 5 sodium acetate buffer at 1.5 mM by 1H-NMR spectra analysis; assay type: physicochemical; settings: pH 5, 1500 µM
How it was run: (§1)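 Proton NMR series at a fixed 1.5 mM S-MGB. DMSO-d6 was stepped down by 5% from 80% to 25% by adding 0.1 M pH 5 sodium acetate buffer, giving twelve solvent compositions per compound.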

[7] = Diffusion coefficient of compound in 50% v/v pH 5 sodium acetate buffer in DMSO-d6 at 1.5 mM by DOSY analysis; assay type: physicochemical; settings: pH 5, 1500 µM
[8] = Aggregation property of compound at 1.5 mM by 1H-NMR spectra analysis; settings: 1500 µM
[9] = test system: Trypanosoma congolense; assay: Antitrypanosomal activity against bloodstream form of Trypanosoma congolense IL3000 measured after 48 hrs by alamar blue assay; assay type: functional, organism-based; settings: IL3000, 48 h
How it was run: (§2)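 Bloodstream-form T. congolense IL3000 and derived diminazene-resistant lines were grown at 34 °C in humidified 5% CO2 in supplemented MEM with 20% goat serum. Cells at 2.5×10^5 per mL were seeded into serial compound dilutions and incubated 48 h. 0.49 mM resazurin solution was then added for a further 24 h.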

[10] = test system: Trypanosoma vivax; assay: Antitrypanosomal activity against Trypanosoma vivax STIB 719 by [3H]-hypoxanthine incorporation assay; assay type: functional, organism-based
[11] = test system: Trypanosoma congolense; assay: Antitrypanosomal activity against bloodstream form of diminazene-resistant Trypanosoma congolense DimR measured after 48 hrs by alamar blue assay; assay type: functional, organism-based; how it was run: as §2
[12] = test system: Trypanosoma congolense; assay: Antitrypanosomal activity against bloodstream form of diminazene-resistant Trypanosoma congolense EMS MUT DimR measured after 48 hrs by alamar blue assay; assay type: functional, organism-based; how it was run: as §2
[13] = Resistance factor, ratio of EC50 for bloodstream form of diminazene-resistant Trypanosoma congolense DimR to EC50 for bloodstream form of wild-type Trypanosoma congolense; assay type: functional
How it was run: (§3)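 The ratio was taken from Alamar Blue EC50s for resistant and wild-type IL3000 bloodstream-form T. congolense. Cells at 2.5×10^5 per mL were grown at 34 °C in 5% CO2 in supplemented MEM with compound for 48 h, then with resazurin for 24 h.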

[14] = Resistance factor, ratio of EC50 for bloodstream form of diminazene-resistant Trypanosoma congolense EMS MUT DimR to EC50 for wild-type bloodstream form of Trypanosoma congolense; assay type: functional; how it was run: as §3
[15] = test system: Trypanosoma brucei brucei; assay: Antiparasitic activity against bloodstream form of tbat1-/- deficient Trypanosoma brucei brucei measured after 48 hrs by alamar blue assay; assay type: functional, organism-based
[16] = test system: Trypanosoma brucei brucei; assay: Antiparasitic activity against bloodstream form of Trypanosoma brucei brucei B48 measured after 48 hrs by alamar blue assay; assay type: functional, organism-based; settings: B48, 48 h
[17] = Resistance factor, ratio of EC50 for bloodstream form of tbat1-/- deficient Trypanosoma brucei brucei to EC50 for wild-type bloodstream form of Trypanosoma brucei brucei; assay type: functional
[18] = Resistance factor, ratio of EC50 for bloodstream form of Trypanosoma brucei brucei B48 to EC50 for wild-type bloodstream form of Trypanosoma brucei brucei; assay type: functional
[19] = test system: Trypanosoma brucei brucei; assay: Antiparasitic activity against wild-type Trypanosoma brucei brucei measured after 48 hrs by alamar blue assay; assay type: functional, organism-based
[20] = test system: Trypanosoma congolense; assay: Antitrypanosomal activity against bloodstream form of Trypanosoma congolense measured after 48 hrs by alamar blue assay; assay type: functional, organism-based; how it was run: as §2
[21] = test system: Leishmania donovani; assay: Antileishmanial activity against Leishmania donovani MHOM/ET/67:LV82 amastigotes infected in BMDM cell measured after 48 hrs by luciferase assay; assay type: functional, organism-based; settings: MHOM/ET/67:LV82, BMDM
How it was run: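 Bone marrow-derived macrophages (0.5×10^5/well) were infected at a 20:1 […] ratio with luciferase-expressing L. donovani LV82. Free parasites were removed at 24 h post-infection, then doubling dilutions were added, starting at 25 or 20 μg mL⁻¹ from a 1 mg mL⁻¹ DMSO stock. At 72 h, luciferin (150 μg mL⁻¹) was added and bioluminescence suppression read against controls.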

[22] = Cytotoxicity against rat L6 cells assessed as reduction in cell viability measured after 69 hrs by alamar blue assay; assay type: toxicity, cell-based
[23] = Aggregation property of compound in 70% v/v 0.1 M pH 5 sodium acetate buffer in DMSO-d6 at 1.5 mM by 1H-NMR spectra analysis; assay type: physicochemical; settings: pH 5, 1500 µM; how it was run: as §1

Compound	MIC80 [1] [µM]	MIC80 [2] [µM]	EC50 [3] [nM]	ΔTm [4] [°C]	also measured
COc1ccc(/C=C/c2ccc(C(=O)Nc3cc(C(=O)Nc4cc(C(=O)NCCN5CCOCC5)n(C)c4)n(C)c3)cn2)cc1	1.56 (≈ 0.954 µg/mL)	3.12 (≈ 1.91 µg/mL)	1560	12	–
Cn1cc(NC(=O)c2cc(NC(=O)c3ccc(/C=C/c4cnc5ccccc5c4)cc3)cn2C)cc1C(=O)NCCN1CCOCC1 [MGB-BP-3]	0.2 (≈ 0.126 µg/mL)	0.78 (≈ 0.493 µg/mL)	< 190	20	Activity [5]: Active; Activity [6]: Active; D [7]: 1.07 10^-10 m²/s; Activity [8]: Active
COc1ccc(/C=C/c2ccc(C(=O)Nc3cc(C(=O)NN(C)C)n(C)c3)cn2)cc1	> 50	> 50	> 50000	0	–
N=C(N)c1ccc(/N=N/Nc2ccc(C(=N)N)cc2)cc1 [DIMINAZENE]	–	–	500	–	EC50 [9]: 130 nM; EC50 [10]: 170 nM; EC50 [11]: 2100 nM; EC50 [12]: 2300 nM; Ratio EC50 [13]: 9.5; Ratio EC50 [14]: 10.9; EC50 [15]: 180 nM; EC50 [16]: 80 nM; Ratio EC50 [17]: 5.9; Ratio EC50 [18]: 2.6; EC50 [19]: 30 nM; EC50 [20]: 200 nM
CN[C@H](CC(C)C)C(=O)N[C@H]1C(=O)N[C@@H](CC(N)=O)C(=O)N[C@H]2C(=O)N[C@H]3C(=O)N[C@H](C(=O)N[C@H](C(=O)O)c4cc(O)cc(O)c4-c4cc3ccc4O)[C@H](O)c3ccc(c(Cl)c3)Oc3cc2cc(c3O[C@@H]2O[C@H](CO)[C@@H](O)[C@H](O)[C@H]2O[C@H]2C[C@](C)(N)[C@H](O)[C@H](C)O2)Oc2ccc(cc2Cl)[C@H]1O [VANCOMYCIN]	0.39 (≈ 0.565 µg/mL)	6.25 (≈ 9.06 µg/mL)	–	–	–
Cn1cc(NC(=O)c2ccc(/C=C/c3cnc4ccccc4c3)cc2)cc1C(=O)NCCN1CCOCC1	> 50	> 50	3120	10	EC50 [21]: 1600 nM; EC50 [9]: 870 nM; EC50 [10]: 760 nM; EC50 at 69 h [22]: 6700 nM; EC50 [11]: 3100 nM; EC50 [12]: 3200 nM; Ratio EC50 [13]: 0.9; Ratio EC50 [14]: 0.9; EC50 [15]: 550 nM; EC50 [16]: 600 nM; Ratio EC50 [17]: 0.5; Ratio EC50 [18]: 0.5; Activity [5]: Active; Activity [6]: Active; Activity [23]: Active; D [7]: 1.75 10^-10 m²/s; EC50 [19]: 1200 nM; EC50 [20]: 3400 nM; Activity [8]: Active
COc1cccc(/C=C/c2ccc(C(=O)Nc3cc(C(=O)Nc4cc(C(=O)NCCN5CCOCC5)n(C)c4)n(C)c3)cc2)c1	6.25 (≈ 3.82 µg/mL)	25 (≈ 15.3 µg/mL)	780	10	–

The next lines start with results.

MIC80 [1] [µM]	MIC80 [2] [µM]	EC50 [3] [nM]	ΔTm [4] [°C]	Compound	also measured
–	–	–	0	COc1cccc(/C=C/c2ccc(C(=O)Nc3cc(C(=O)NN(C)C)n(C)c3)cc2)c1	–
> 50	> 50	> 50000	0	COc1cccc(/C=C/c2ccc(C(=O)Nc3cc(C(=O)N4CCN(C)CC4)n(C)c3)cc2)c1	–
–	–	–	2	CN1CCN(C(=O)c2cc(NC(=O)c3ccc(/C=C/c4cnc5ccccc5c4)cc3)cn2C)CC1	–
> 50	> 50	> 50000	0	COc1ccc(/C=C/c2ccc(C(=O)Nc3cc(C(=O)N4CCN(C)CC4)n(C)c3)cn2)cc1	–
> 50	> 50	> 50000	0	COc1cccc(/C=C/c2ccc(C(=O)Nc3cc(C(=O)NCCN4CCOCC4)n(C)c3)cc2)c1	–
